Reference: ChEMBL document CHEMBL1833940, “Discovery of 3-(2,6-dichloro-3,5-dimethoxy-phenyl)-1-{6-[4-(4-ethyl-piperazin-1-yl)-phenylamino]-pyrimidin-4-yl}-1-methyl-urea (NVP-BGJ398), a potent and selective inhibitor of the fibroblast growth factor receptor family of receptor tyrosine kinase” (J Med Chem, 2011)
Calls of active or inactive are those of the source. The rule behind the calls is not given here.

Key:
[1] = biological target: Tyrosine-protein kinase Lyn (Homo sapiens, UniProt P07948); assay: Inhibition of recombinant LYN kinase
Tyrosine-protein kinase Lyn, sequence (P07948 whole entry): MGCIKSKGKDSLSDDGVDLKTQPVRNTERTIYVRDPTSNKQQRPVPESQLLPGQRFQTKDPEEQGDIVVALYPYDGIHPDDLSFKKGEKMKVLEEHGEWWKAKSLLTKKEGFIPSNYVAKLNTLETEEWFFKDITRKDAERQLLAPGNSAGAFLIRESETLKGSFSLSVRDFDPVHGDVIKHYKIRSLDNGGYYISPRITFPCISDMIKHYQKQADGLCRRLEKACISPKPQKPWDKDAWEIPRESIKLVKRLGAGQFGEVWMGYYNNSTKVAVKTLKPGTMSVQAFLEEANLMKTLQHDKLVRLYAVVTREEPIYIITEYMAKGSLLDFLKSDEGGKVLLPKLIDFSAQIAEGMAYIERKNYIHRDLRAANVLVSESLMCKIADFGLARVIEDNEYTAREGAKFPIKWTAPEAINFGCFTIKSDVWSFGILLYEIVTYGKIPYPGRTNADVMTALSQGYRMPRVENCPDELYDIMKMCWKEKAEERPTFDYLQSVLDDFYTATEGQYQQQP
Method in brief: (§1)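 Purified recombinant kinases under optimized conditions, with peptide substrates and ATP at each kinase's Km. Phosphorylation was read out by microfluidic mobility shift, and IC50 values were obtained.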

[2] = Cmax in plasma of RT112/luc1 cells implanted athymic nude mouse at 20 mg/kg, po by LC/MS/MS analysis; type: ADME, organism-based; parameters: dose 20 mg/kg, route oral
Method in brief: (§2)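 Female athymic nude mice carried subcutaneous RT112/luc1 tumors (5×10^6 cells, 50% Matrigel; about 300–400 mm3). Dosing was either 5 mg/kg iv by tail vein in NMP/PEG200 (1:9) or 20 mg/kg oral suspension in PEG300/D5W (2:1). Groups of mice (n = 4) were sacrificed at 0.083–24 h. Plasma and tumor levels were measured by LC-MS/MS (LOQ 5 ng/mL, 10 ng/g).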

[3] = Half life in tumor of RT112/luc1 cells implanted in athymic nude mouse at 5 mg/kg, iv by LC/MS/MS analysis; type: ADME, organism-based, Neoplasm; parameters: dose 5 mg/kg, route intravenous; method in brief: as §2
[4] = Half life in tumor of RT112/luc1 cells implanted athymic nude mouse at 20 mg/kg, po by LC/MS/MS analysis; type: ADME, organism-based, Neoplasm; parameters: dose 20 mg/kg, route oral; method in brief: as §2
[5] = Oral bioavailability RT112/luc1 cells implanted athymic nude mouse; type: ADME, organism-based; details: in vivo
Method in brief: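 Female athymic nude mice carrying subcutaneous RT112/luc1 tumors (ca. 300–400 mm3). Dosing was 5 mg/kg iv by tail vein in NMP/PEG200 (1:9) or 20 mg/kg by oral gavage as a suspension in PEG300/D5W (2:1). Groups (n = 4) were sacrificed from 0.083 to 24 h. Plasma and tumor were measured by LC-MS/MS (LOQ 5 ng/mL, 10 ng/g). Noncompartmental analysis used the linear trapezoidal AUC; F was calculated from dose-normalized AUC.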

[6] = Oral bioavailability in Wistar rat at 10 mg/kg; type: ADME, organism-based; details: in vivo
Method in brief: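 Female Wistar rats received 5 mg/kg iv into the femoral vein in NMP/PEG200 (1:9), or the monophosphate salt orally at 10 mg/kg (free base) in acetate buffer pH 4.6/PEG300. Serial sublingual plasma samples were taken from 0.083 to 24 h.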

[7] = Antiproliferative activity against human JMSU1 cells overexpressing wild type FGFR3 after 72 hrs; type: functional, cell-based; details: JMSU-1, 72 h
Method in brief: (§3)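 Bladder cancer lines from ATCC or DSMZ were seeded in 96-well plates (RT4, RT112 at 8500 cells/well; others at 5000 cells/well) in growth medium. Compound dilutions or DMSO were added 24 h later and incubated 72 h. Cells were fixed with glutaraldehyde, stained with 0.05% methylene blue and eluted with 3% HCl, then OD650 nm was read.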

HT1197 = assay: Antiproliferative activity against human HT1197 cells after 72 hrs; type: functional, cell-based; details: HT1197, 72 h; method in brief: as §3
UMUC3 = assay: Antiproliferative activity against human UM-UC-3 cells after 72 hrs; type: functional, cell-based; details: UMUC3, 72 h; method in brief: as §3
[8] = biological target: Tyrosine-protein kinase HCK (Homo sapiens, UniProt P08631); assay: Inhibition of recombinant HCK
Tyrosine-protein kinase HCK, sequence (P08631 whole entry): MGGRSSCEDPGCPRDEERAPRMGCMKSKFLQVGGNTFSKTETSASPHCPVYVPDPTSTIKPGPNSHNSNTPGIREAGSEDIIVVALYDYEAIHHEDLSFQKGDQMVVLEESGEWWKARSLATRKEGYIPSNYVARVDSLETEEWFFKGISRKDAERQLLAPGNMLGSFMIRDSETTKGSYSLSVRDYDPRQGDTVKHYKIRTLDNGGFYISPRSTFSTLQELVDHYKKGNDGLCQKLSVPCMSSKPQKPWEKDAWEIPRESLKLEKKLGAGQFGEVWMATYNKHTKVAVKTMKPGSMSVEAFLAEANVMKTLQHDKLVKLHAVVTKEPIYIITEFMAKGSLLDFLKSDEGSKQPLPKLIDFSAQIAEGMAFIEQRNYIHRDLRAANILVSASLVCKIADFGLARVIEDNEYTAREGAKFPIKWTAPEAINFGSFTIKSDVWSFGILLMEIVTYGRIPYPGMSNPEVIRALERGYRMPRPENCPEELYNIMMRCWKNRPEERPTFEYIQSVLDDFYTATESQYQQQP
Method in brief: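 Purified recombinant kinases under optimized conditions with peptide substrates. ATP was set at each kinase's Km. Phosphorylation was read by microfluidic mobility-shift separation of substrate and product; IC50 determined.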

[9] = biological target: Phosphatidylinositol 4,5-bisphosphate 3-kinase catalytic subunit delta isoform (Homo sapiens, UniProt O00329); assay: Inhibition of recombinant PI3Kdelta by luminescent kinase assay
Phosphatidylinositol 4,5-bisphosphate 3-kinase catalytic subunit delta isoform, sequence (O00329 whole entry, canonical isoform): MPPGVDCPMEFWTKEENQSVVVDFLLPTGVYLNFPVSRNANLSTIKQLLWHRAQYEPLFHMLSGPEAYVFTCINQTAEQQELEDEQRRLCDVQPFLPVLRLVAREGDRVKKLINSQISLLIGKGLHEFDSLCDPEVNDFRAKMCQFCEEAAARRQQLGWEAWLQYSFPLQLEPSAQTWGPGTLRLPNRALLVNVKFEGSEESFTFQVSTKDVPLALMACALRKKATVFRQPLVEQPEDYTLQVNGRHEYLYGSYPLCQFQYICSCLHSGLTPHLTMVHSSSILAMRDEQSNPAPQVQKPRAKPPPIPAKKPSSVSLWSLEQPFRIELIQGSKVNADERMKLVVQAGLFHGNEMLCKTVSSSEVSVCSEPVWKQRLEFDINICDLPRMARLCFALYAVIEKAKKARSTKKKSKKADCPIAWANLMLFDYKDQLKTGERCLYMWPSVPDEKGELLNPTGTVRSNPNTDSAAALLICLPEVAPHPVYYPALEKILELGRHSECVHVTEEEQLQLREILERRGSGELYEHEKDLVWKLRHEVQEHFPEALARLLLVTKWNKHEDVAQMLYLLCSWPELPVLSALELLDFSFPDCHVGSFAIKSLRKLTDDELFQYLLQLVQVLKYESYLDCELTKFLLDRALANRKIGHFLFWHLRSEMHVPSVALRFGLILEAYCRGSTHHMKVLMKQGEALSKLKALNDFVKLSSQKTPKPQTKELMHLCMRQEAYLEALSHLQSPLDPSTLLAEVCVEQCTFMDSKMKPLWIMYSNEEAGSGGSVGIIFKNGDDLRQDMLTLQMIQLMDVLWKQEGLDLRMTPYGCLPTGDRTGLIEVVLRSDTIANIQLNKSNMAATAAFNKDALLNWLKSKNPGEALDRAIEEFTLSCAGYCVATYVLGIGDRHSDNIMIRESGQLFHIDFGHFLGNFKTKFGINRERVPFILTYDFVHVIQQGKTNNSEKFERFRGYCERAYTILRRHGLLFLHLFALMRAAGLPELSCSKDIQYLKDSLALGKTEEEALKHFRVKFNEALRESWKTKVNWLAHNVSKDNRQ

Rattus norvegicus [10] = assay: Toxicity in nude Rowett rat xenografted with human RT112 cells assessed as body weight loss at 5 mg/kg, po qd administered for 20 days; type: organism-based, RT-112; parameters: dose 5 mg/kg, route oral; details: in vivo, 480 h
Method in brief: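 Female nude Rowett rats carried subcutaneous RT112 tumors (1 × 10^6 cells in Matrigel), starting at about 100 mm3. The monophosphate salt was gavaged daily for 20 days at 5, 10 or 15 mg/kg (free base) in acetate buffer pH 4.6/PEG300 (1:1), n = 8. Body weight and morbidity were monitored; ANOVA with Dunnett's test.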

Rattus norvegicus [11] = assay: Inhibition of FGFR autophosphorylation in RT112 tumor bearing nude rowett rat assessed as decrease in pFRS2 concentration at 4.25 mg/kg, po administered as a single dose by Western blot analysis; type: functional, organism-based; parameters: dose 4.25 mg/kg
Method in brief: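 RT112 tumor-bearing nude Rowett rats (n = 4) received a single oral dose of monophosphate salt at 4.25 or 8.51 mg/kg free base. Tumors were collected at time points up to 24 h and lysed in Tris/Triton buffer with vanadate and protease inhibitors. Western blots were run for pFRS2(Tyr196) and pMAPK, with total FRS2, total MAPK or β-tubulin as loading controls.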

RT-112 [12] = assay: Antitumor activity against human RT112 cells xenografted in athymic nude mouse assessed as tumor growth inhibition at 10 mg/kg, po administered for 12 days; type: functional, organism-based; parameters: dose 10 mg/kg
Method in brief: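 Female HsdNpa:Athymic Nude-nu mice received RT112/luc1 cells (luciferase retroviral line; about 1–2×10^5 cells) into the bladder lumen. Oral treatment started 14 days after inoculation: suspension in PEG300/D5W (2:1) at 10 or 30 mg/kg/qd for 12 days. Tumor burden was measured by IVIS bioluminescence 10 min after iv D-luciferin. T/C was computed from change in light emission; ANOVA with Dunnett's test.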

RT-112 [13] = assay: Antitumor activity against human RT112 cells xenografted in nude Rowett rat assessed as tumour stasis at 5 mg/kg, po qd administered for 20 days; type: functional, organism-based; parameters: dose 5 mg/kg
Method in brief: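 Female nude Rowett rats aged 6–9 weeks were given 1×10^6 RT112 cells subcutaneously in HBSS/50% Matrigel. Treatment began at about 100 mm3 mean tumor volume (n = 8): monophosphate salt in acetate buffer pH 4.6/PEG300 (1:1) by gavage, 5 mL/kg, at 5, 10, 15 mg/kg/qd free base for 20 days. Tumors were measured by caliper (L×W×H×π/6). Readouts were T/C and % regression from start volume.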

Tumour = assay: Drug uptake in tumour of nude Rowett rat bearing human RT112 cells at 4.25 mg/kg, po administered as a single dose after 24 hrs by LC-MS/MS analysis; type: ADME, organism-based, Neoplasm, RT-112; parameters: dose 4.25 mg/kg, route oral; details: in vivo
Method in brief: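 Nude Rowett rats bearing subcutaneous RT112 tumors (n = 4) received a single gavage of monophosphate salt at 4.25 or 8.51 mg/kg free base in acetate buffer pH 4.6/PEG300. Tumors were collected at intervals after dosing, frozen and homogenized in an equal volume of ice-cold PBS. Compound levels were measured by LC-MS/MS (LOQ 3 ng/mL).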

Mus musculus [14] = assay: Antiangiogenic activity in po dosed FVB mouse agar chamber model assessed as inhibition of b-FGF-induced angiogenesis around the capsule; type: functional, organism-based
Method in brief: (§4)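 Female FVB mice implanted subcutaneously with perfluoroalkoxy-Teflon chambers holding 0.8% agar with 20 U/mL heparin, with or without dog VEGF 2 μg/mL or bFGF 0.3 μg/mL. Oral dosing at 10, 30, 50 mg/kg/day in 10% NMP/PEG300 (5 mL/kg), started before implantation and continued 3 days. Capsules were removed 24 h after the last dose. Readout was capsule weight and Tie-2 by ELISA, as % inhibition against vehicle and no-growth-factor background.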

Mus musculus [15] = assay: Antiangiogenic activity in FVB mouse agar chamber model assessed as inhibition of VEGF-induced angiogenesis at 10 to 50 mg/kg, po administered for 4 days; type: functional, organism-based; method in brief: as §4
[16] = biological target: ALK tyrosine kinase receptor (Homo sapiens, UniProt Q9UM73); assay: Inhibition of recombinant ALK; method in brief: as §1
ALK tyrosine kinase receptor, sequence (Q9UM73 whole entry): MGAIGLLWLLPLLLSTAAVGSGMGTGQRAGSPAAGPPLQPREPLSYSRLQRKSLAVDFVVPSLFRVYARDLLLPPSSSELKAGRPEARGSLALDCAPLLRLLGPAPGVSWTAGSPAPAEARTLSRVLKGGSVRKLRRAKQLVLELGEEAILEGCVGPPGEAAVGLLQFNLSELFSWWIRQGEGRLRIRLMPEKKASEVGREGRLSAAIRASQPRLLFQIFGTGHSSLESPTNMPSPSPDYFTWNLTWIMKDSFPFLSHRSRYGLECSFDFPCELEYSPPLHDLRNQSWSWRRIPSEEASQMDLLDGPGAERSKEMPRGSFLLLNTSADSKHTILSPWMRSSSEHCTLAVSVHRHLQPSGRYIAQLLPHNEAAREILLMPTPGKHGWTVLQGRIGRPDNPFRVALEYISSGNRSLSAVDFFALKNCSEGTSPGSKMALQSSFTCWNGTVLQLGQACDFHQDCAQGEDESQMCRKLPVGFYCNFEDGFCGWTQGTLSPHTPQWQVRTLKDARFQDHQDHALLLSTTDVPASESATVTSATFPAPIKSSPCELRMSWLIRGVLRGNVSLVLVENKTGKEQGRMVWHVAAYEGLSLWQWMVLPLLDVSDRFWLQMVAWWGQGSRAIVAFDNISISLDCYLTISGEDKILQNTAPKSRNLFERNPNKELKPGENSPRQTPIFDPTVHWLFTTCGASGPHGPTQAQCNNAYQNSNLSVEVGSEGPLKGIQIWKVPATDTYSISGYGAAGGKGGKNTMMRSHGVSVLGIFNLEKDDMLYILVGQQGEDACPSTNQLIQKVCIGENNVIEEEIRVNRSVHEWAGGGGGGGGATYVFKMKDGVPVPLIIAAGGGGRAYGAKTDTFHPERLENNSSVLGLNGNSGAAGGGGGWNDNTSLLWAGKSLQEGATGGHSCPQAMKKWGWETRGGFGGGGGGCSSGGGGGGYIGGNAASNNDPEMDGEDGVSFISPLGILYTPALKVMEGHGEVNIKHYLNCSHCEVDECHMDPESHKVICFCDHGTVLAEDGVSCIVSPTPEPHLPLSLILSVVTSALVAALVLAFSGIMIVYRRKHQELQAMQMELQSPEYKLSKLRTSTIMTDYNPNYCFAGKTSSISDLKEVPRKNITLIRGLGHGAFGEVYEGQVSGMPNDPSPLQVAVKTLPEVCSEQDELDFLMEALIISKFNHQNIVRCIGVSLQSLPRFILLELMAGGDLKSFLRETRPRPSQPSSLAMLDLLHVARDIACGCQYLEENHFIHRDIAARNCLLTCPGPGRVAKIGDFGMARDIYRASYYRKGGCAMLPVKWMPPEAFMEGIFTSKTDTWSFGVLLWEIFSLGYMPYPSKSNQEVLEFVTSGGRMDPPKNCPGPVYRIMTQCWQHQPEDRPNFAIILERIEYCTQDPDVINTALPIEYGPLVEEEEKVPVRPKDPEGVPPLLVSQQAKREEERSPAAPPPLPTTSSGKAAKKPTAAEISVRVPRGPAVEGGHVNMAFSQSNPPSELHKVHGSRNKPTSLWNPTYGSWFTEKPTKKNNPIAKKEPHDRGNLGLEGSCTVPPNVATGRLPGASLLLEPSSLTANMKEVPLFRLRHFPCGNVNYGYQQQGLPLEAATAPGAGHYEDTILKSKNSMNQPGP

Compound `CCN1CCN(c2ccc(Nc3cc(N(C)C(=O)Nc4c(Cl)c(OC)cc(OC)c4Cl)ncn3)cc2)CC1.O=P(O)(O)O` [INFIGRATINIB PHOSPHATE] has an IC50 [1] of 300 nM, a Cmax [2] of 420 nM and a half-life [3] of 6.7 h. The half-life [4] was 13 h, the bioavailability [5] was 32% and the bioavailability [6] was 51%. The IC50 [7] was 15 nM, the IC50 (HT1197) was 1160 nM and the IC50 (UMUC3) was > 3000 nM. For the same compound, the IC50 [8] was > 10000 nM, the IC50 [9] was > 9000 nM and the Activity (Rattus norvegicus [10]) was “Non-toxic”. The inhibition (Rattus norvegicus [11]) was “Active”, the inhibition (RT-112 [12]) was “Active” and the Activity (RT-112 [13]) was “Active”. For the same compound, the Drug uptake (Tumour) was 0.12 nmol/g, the inhibition (Mus musculus [14]) was “Dose-dependent effect” and the inhibition (Mus musculus [15]) was “inactive”. For the same compound, the IC50 [16] was > 10000 nM.
